Measurements reported in paper PMC4233149 (Clinical cancer research : an official journal of the …, 2014).
Read-outs that look alike come from different tables or passages of the source.

Legend:
[1] = Plasma pharmacokinetics, QW schedule; format: in vivo, human; conditions: human, plasma, oral; for concentration at 48 h: Day 1, plasma
Method in brief: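 Plasma was sampled after the first and last weekly oral dose of cycle 1 (90–300mg). Concentrations were analysed non-compartmentally for AUC0-168h, Cmax, C48h […], Tmax and apparent terminal t1/2. Last-day/day-1 ratios were derived for AUC, Cmax and C48h.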

[2] = Plasma pharmacokinetics, QOD schedule; format: in vivo, human; conditions: 60mg QOD
pSer473 AKT [3] = assay: PD biomarker in paired tumor biopsies; format: in vivo, human
Method in brief: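 Paired tumor biopsies were taken before and on treatment (oral QW or 60mg QOD). pSer473 AKT was quantified by MSD electrochemiluminescence assay validated to Good Clinical Practice standards. Levels were expressed as percent of each patient's baseline.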

pSer473 AKT [4] = assay: PD biomarker in platelet-rich plasma; format: in vivo, human; conditions: PRP
pSer9 GSK3β = assay: PD biomarker in platelet-rich plasma; format: in vivo, human; conditions: PRP; for mean pSer9 GSK3β signal, % of baseline levels: 200mg QW, n=11
pThr246 PRAS40 = assay: PD biomarker in platelet-rich plasma; format: in vivo, human; conditions: 60mg QOD, PRP
Method in brief: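 Platelet-rich plasma was collected at baseline and at 3, 6, 24 and 48h on oral 60mg QOD dosing. pThr246 PRAS40 was measured by MSD electrochemiluminescence assay validated to Good Clinical Practice standards. Values were expressed as percent of individual baseline, averaged per timepoint, and compared with baseline by paired t-test.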

advanced solid tumors [5] = assay: Tumor response; format: in vivo, human
Method in brief: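 Radiological disease status was assessed by RECIST 1.1 at baseline and every 8 weeks during oral weekly dosing.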

advanced solid tumors [6] = assay: Multiparametric functional MRI; format: in vivo, human; conditions: 60mg QOD, one patient with ADC response
Method in brief: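 Oral dosing at 60mg QOD to fasted patients in 28-day cycles. Imaging on a 1.5T MR system used DCE-MRI, DWI, 1H-MRS and ISW-MRI. Median Ktrans, ADC, tCho/water ratio and R2* were analysed. Four scans per patient: two pre-treatment (reproducibility cohort), then cycle 1 day 7±1 and day 21±4.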

Solubility = format: physicochemical; conditions: across physiological pH ranges
Permeability = format: physicochemical; conditions: across physiological pH ranges
[7] = alternate days (QOD), previously established; cited from earlier work
[8] = observed in the earlier QOD dose-escalation study; cited from earlier work
[9] = read-out: mean Cmax of the no-observed-adverse-effect-level (NOAEL) dose; dogs, preclinical toxicology studies; cited from earlier work
pSer473 AKT [10] = conditions: cited from earlier work

NC1(c2ccc(-c3nc4ccn5c(=O)[nH]nc5c4cc3-c3ccccc3)cc2)CCC1 [MK-2206]
concentration at 48 h ([1]; 250 mg, C48h Mean ± SD, 250mg QW): 103 ± 19.6 nM | Cmax ([1]; 250 mg, Cmax, 250mg QW, Last Day of cycle 1, plasma, N=1): 169 nM | concentration at 48 h ([1]; 300 mg, C48h Mean, 300mg QW): 253 nM | Cmax ([1]; 300 mg, mean Cmax after the first dose, 300mg QW cohort): 466 nM | Cmax ([1]; mean Cmax levels after multiple QW dose administration, 90mg to 250mg QW): 153 to 245 nM | accumulation ratio AUClast day:AUCfirst day [2]: 3.3 | pSer473 AKT levels, % of baseline levels (range) (pSer473 AKT [3]; 60mg QOD, 3 patients): 45.3-56.2% | mean pSer473 AKT levels, % of baseline levels (pSer473 AKT [3]; 60mg QOD, 3 patients, p=0.004): 50.1% | pSer473 AKT signal, % of baseline levels (range) (pSer473 AKT [3]; 200mg QW, 5 patients): 37.5-60.3% | pSer473 AKT signal, % of baseline levels (pSer473 AKT [3]; 200mg QW, 5 patients, p=0.0003): 50.0% | overall mean decrease of pSer473 AKT levels (pSer473 AKT [4]; 60mg QOD): 55.3% | time of maximum inhibition of pSer473 AKT post-MK-2206 (pSer473 AKT [4]; 60mg QOD): 6 h | mean pSer473 AKT signal, % of baseline levels (pSer473 AKT [4]; 60mg QOD, 3h, 29 patients): 36.3% | mean pSer473 AKT signal, % of baseline levels (pSer473 AKT [4]; 60mg QOD, 6h, 29 patients): 27.9% | mean pSer473 AKT signal, % of baseline levels (pSer473 AKT [4]; 60mg QOD, 24h, 29 patients): 44.0% | mean pSer473 AKT signal, % of baseline levels (pSer473 AKT [4]; 60mg QOD, 48h, 29 patients): 70.6% | mean pSer473 AKT levels, % of baseline levels (pSer473 AKT [4]; 60mg QOD, 48h, one outlier removed (28 patients), p=0.0004): 60.1% | time of maximal suppression of pSer473 AKT and its substrate pSer9 GSK3β (pSer473 AKT [4]; 150mg QW, breast cancer patient): 24 h | mean pSer473 AKT signal, % of baseline levels (pSer473 AKT [4]; 200mg QW, 24h, n=11): 19.8% | mean pSer473 AKT signal, % of baseline levels (pSer473 AKT [4]; 200mg QW, 48h, n=11): 30.6% | mean pSer473 AKT signal, % of baseline levels (pSer473 AKT [4]; 200mg QW, 96h, n=11): 51.7% | mean pSer473 AKT signal, % of baseline levels (pSer473 AKT [4]; 200mg QW, 168h, n=11): 97.4% | duration of initial suppression of pSer473 AKT phosphorylation signal (pSer473 AKT [4]; QW MTD): at least 96 h | time of maximum suppression of pSer9 GSK3β post-MK-2206 (pSer9 GSK3β; 60mg QOD): 6 h | mean pSer9 GSK3β levels, % of baseline levels (pSer9 GSK3β; 60mg QOD, 3h): 76.8% | mean pSer9 GSK3β levels, % of baseline levels (pSer9 GSK3β; 60mg QOD, 6h): 67.5% | mean pSer9 GSK3β levels, % of baseline levels (pSer9 GSK3β; 60mg QOD, 24h): 102.9% | mean pSer9 GSK3β signal, % of baseline levels (pSer9 GSK3β; 24h): 65.0% | mean pSer9 GSK3β signal, % of baseline levels (pSer9 GSK3β; 48h): 82.3% | mean pSer9 GSK3β signal, % of baseline levels (pSer9 GSK3β; 96h): 91.4% | mean pSer9 GSK3β signal, % of baseline levels (pSer9 GSK3β; 168h): 117.2% | time of maximum suppression of pThr246 PRAS40 post-MK-2206 (pThr246 PRAS40): 6 h | mean pThr246 PRAS40 levels, % of baseline levels (pThr246 PRAS40; 3h): 79.8% | mean pThr246 PRAS40 levels, % of baseline levels (pThr246 PRAS40; 6h): 79.7% | mean pThr246 PRAS40 levels, % of baseline levels (pThr246 PRAS40; 24h): 86.9% | mean pThr246 PRAS40 levels, % of baseline levels (pThr246 PRAS40; 48h): 91.4% | mean pThr246 PRAS40 levels, % of baseline levels (pThr246 PRAS40; 48h, one outlier removed (28 patients), p=0.0019): 81.9% | reduction in RECIST measurements of target lesions (advanced solid tumors [5]; 150mg QW, 8 weeks, one patient with ER/PR positive, HER2 negative metastatic breast cancer, PIK3CA exon 20 mutation): 22% | total time on treatment (advanced solid tumors [5]; 150mg QW, breast cancer patient, before disease progression): 24 weeks | CA15-3 level after treatment (advanced solid tumors [5]; 150mg QW, breast cancer patient, from 6853U/ml): 4399 U/ml | reduction in CA15-3 (advanced solid tumors [5]; 150mg QW, same breast cancer patient): ~36% | duration of RECIST SD (range) (advanced solid tumors [5]; two patients with CRPC): 6.5-7.5 months | reduction in K^trans (advanced solid tumors [6]): 20% | solubility (Solubility): relatively low solubility | permeability (Permeability): high permeability | maximum tolerated dose (MTD) [7]: 60 mg | half-life [8]: 60 to 80 h | Cmax [9]: 365 nM | concentration required for 70% inhibition of pSer473 AKT in whole blood (pSer473 AKT [10]; level identified in preclinical models as associated with antitumor activity): 57 nmol/L | prespecified PK target for 70% inhibition of pAKT (pSer473 AKT [10]; plasma concentration target): 56.8 nM
